This is an account of results in ChEMBL document CHEMBL4229344 (Eur J Med Chem, 2018).

One may read the IC50 as the midpoint of a concentration-inhibition curve. Higher therefore signals weaker potency. As a reminder, the GI50 is the concentration giving 50% growth inhibition. High values mean less potent growth inhibition, low ones more potent growth inhibition. As usually defined, the Cmax is the peak of the concentration-time curve.

Data set [1] has as its target 1-phosphatidylinositol 3-phosphate 5-kinase (Homo sapiens) (UniProt Q9Y2I7). Kind of data set: Binding affinity to wild-type human partial length PIKFYVE (F1512 to C2098 residues) expressed in mammalian expression system assessed as residual binding level at 1 uM by Kinomescan method relative to control. Put shortly:
(§1)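 KINOMEscan competition binding against a panel of 468 purified kinases/mutants, compound tested at 1 μM; readout is relative binding activity versus control.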

The test system of data set [2] is Tyrosine-protein kinase ABL1 (Homo sapiens), P00519 [Q252H]. The data set is described as follows: Binding affinity to human non-phosphorylated ABL1 Q252H mutant (S229 to K512 residues) expressed in mammalian expression system assessed as residual binding level at 1 uM by Kinomescan method relative to control. Put shortly: (§2)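 Kinome-wide single-concentration binding screen (KINOMEscan) at 1 μM against a panel of 468 purified kinases and mutants. Read-out is relative binding of each kinase compared with control. Selectivity across the panel was summarised as an S(10) score.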

Data set [3] concerns the target Mitogen-activated protein kinase kinase kinase kinase 1 (Homo sapiens) (UniProt Q92918). The data set is described as follows: Binding affinity to wild-type human full length HPK1 (M1 to R799 residues) expressed in bacterial expression system assessed as residual binding level at 1 uM by Kinomescan method relative to control. The gist of the method: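 KINOMEscan competition binding against 468 purified kinases/mutants, test compound at 1 µM; residual binding relative to control.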

For data set [4], the system named is Leucine-rich repeat serine/threonine-protein kinase 2 (Homo sapiens), Q5S007 [G2019S]. Kind of data set: Binding affinity to human partial length LRRK2 G2019S mutant (H970 to E2527 residues) expressed in mammalian expression system assessed as residual binding level at 1 uM by Kinomescan method relative to control. Put shortly:
as §2

Data set [5] deals with Serine/threonine-protein kinase WNK3 (Homo sapiens) (UniProt Q9BYP7). The data set is described as follows: Binding affinity to wild-type human partial length WNK3 (M1 to D434 residues) expressed in mammalian expression system assessed as residual binding level at 1 uM by Kinomescan method relative to control.
Chain of Serine/threonine-protein kinase WNK3 (Homo sapiens) (Q9BYP7 whole entry, the tested form may be a part): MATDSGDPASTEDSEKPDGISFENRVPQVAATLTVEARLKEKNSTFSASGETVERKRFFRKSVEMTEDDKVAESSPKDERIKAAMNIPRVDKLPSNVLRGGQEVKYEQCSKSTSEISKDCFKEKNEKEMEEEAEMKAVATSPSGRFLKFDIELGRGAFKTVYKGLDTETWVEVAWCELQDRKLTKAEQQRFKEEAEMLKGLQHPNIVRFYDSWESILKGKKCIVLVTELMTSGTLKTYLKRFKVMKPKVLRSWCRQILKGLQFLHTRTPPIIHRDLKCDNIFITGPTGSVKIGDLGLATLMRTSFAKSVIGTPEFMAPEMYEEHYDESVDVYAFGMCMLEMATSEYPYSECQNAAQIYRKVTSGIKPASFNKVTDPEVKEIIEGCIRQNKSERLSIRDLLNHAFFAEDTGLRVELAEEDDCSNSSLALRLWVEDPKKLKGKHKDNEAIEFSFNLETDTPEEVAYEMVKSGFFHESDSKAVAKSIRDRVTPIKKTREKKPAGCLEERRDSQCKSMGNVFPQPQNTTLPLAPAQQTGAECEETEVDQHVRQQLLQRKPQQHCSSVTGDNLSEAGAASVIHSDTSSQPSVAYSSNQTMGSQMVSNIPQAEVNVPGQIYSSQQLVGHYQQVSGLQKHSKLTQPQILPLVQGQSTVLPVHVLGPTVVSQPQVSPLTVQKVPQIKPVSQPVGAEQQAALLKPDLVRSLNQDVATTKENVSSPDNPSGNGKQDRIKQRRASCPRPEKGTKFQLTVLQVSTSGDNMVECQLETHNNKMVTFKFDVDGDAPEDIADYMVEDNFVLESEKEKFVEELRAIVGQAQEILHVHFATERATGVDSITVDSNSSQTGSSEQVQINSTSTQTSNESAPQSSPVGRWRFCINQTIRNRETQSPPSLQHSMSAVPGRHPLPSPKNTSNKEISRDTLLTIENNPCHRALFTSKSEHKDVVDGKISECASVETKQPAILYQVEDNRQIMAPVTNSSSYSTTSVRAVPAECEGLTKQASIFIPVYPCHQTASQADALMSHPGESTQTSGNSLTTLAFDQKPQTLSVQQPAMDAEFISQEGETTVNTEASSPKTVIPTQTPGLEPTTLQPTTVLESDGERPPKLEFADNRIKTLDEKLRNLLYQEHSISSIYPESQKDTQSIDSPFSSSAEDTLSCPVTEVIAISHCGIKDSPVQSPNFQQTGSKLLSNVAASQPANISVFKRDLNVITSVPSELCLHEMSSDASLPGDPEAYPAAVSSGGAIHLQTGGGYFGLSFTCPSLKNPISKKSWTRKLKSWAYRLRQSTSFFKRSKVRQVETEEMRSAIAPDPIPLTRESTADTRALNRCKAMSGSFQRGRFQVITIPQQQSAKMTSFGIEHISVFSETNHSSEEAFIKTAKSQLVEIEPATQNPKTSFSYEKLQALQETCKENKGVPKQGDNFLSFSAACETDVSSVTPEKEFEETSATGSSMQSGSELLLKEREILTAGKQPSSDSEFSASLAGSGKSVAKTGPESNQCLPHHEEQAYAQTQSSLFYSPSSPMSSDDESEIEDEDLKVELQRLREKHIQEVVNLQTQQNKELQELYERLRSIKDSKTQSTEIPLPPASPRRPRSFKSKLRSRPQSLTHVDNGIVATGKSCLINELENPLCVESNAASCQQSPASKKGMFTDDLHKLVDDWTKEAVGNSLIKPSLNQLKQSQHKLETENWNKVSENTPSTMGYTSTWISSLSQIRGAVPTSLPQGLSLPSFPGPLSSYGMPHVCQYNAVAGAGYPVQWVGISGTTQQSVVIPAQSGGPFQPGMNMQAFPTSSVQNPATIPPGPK
For data set [6], the target named is Platelet-derived growth factor receptor beta (Homo sapiens, UniProt P09619). The data set is described as follows: Inhibition of PDGFRbeta (unknown origin) using poly(4:1 Glu,Tyr) peptide as substrate preincubated for 1 hr followed by addition of ATP and measured after 30 mins by ADP-Glo bioluminescence assay. In general terms: ADP-Glo turns the ADP formed in a reaction into a luminescent signal.
Chain of Platelet-derived growth factor receptor beta (P09619 whole entry): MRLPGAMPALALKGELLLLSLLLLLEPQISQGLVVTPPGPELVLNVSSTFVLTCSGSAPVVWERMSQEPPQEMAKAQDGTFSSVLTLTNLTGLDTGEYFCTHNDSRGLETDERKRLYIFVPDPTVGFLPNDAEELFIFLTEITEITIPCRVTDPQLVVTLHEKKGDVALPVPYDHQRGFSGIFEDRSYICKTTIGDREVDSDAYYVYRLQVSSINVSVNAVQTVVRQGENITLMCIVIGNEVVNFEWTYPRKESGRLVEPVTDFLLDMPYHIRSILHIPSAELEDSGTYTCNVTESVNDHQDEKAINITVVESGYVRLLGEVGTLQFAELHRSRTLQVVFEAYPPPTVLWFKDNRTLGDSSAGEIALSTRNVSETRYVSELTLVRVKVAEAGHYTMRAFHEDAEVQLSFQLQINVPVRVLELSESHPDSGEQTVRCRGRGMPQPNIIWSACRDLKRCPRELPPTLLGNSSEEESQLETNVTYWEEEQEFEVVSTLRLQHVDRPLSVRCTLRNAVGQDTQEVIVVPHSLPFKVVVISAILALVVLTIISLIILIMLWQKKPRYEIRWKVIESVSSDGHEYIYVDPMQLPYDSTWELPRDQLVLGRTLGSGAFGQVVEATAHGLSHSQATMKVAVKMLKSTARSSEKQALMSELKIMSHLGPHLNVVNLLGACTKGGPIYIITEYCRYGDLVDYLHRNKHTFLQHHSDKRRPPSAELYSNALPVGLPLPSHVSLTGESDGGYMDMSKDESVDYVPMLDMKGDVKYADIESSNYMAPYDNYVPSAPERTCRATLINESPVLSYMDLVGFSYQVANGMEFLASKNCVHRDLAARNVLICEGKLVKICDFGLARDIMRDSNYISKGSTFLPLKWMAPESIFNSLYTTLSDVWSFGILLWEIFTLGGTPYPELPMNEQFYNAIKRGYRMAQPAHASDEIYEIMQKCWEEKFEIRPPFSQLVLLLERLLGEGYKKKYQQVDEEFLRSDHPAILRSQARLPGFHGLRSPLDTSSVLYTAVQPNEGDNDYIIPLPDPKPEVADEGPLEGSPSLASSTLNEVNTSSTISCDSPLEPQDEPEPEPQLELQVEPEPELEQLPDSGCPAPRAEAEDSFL

In data set [7] the target is Platelet-derived growth factor receptor alpha (Homo sapiens, UniProt P16234).
Data set [8] concerns the target Myosin light chain kinase family member 4 (Homo sapiens) (UniProt Q86YV6). The data set is described as follows: Binding affinity to wild-type human partial length MYLK4 (V79 to S380 residues) expressed in bacterial expression system assessed as residual binding level at 1 uM by Kinomescan method relative to control.
Data set [9] has as its target Serine/threonine-protein kinase TNNI3K (Homo sapiens) (UniProt Q59H18). Kind of data set: Binding affinity to wild-type human full length TNNI3K (M1 to S835 residues) expressed in bacterial expression system assessed as residual binding level at 1 uM by Kinomescan method relative to control. The gist of the method: (§3)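 Single-concentration KINOMEscan (DiscoverX) binding screen at 1 μM against a panel of 468 purified kinases and mutants. The read-out is binding relative to control.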

A short description of data set [10]: Cmax in Sprague-Dawley rat at 1 mg/kg, iv. The conditions noted are these: in vivo. It is filed as ADME, organism-based. Set-up: dose 1 mg/kg, route intravenous. The gist of the method: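 Male Sprague-Dawley rats, 6–8 weeks old and fasted overnight, dosed IV at 1 mg/kg or PO at 10 mg/kg. Formulation was 5% DMSO/40% PEG400/55% saline (1 mg/mL). Jugular blood collected on heparin from 1 min to 8 h (IV) or 5 min to 24 h (PO). Plasma separated by centrifugation at 2–8 °C and stored at −80 °C.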

Data set [11] deals with Serine/threonine-protein kinase Sgk1 (Homo sapiens) (UniProt O00141). The data set is described as follows: Binding affinity to wild-type human partial length SGK (I60 to L431 residues) expressed in mammalian expression system assessed as residual binding level at 1 uM by Kinomescan method relative to control.
Chain of Serine/threonine-protein kinase Sgk1 (Homo sapiens) (O00141 whole entry, the tested form may be a part): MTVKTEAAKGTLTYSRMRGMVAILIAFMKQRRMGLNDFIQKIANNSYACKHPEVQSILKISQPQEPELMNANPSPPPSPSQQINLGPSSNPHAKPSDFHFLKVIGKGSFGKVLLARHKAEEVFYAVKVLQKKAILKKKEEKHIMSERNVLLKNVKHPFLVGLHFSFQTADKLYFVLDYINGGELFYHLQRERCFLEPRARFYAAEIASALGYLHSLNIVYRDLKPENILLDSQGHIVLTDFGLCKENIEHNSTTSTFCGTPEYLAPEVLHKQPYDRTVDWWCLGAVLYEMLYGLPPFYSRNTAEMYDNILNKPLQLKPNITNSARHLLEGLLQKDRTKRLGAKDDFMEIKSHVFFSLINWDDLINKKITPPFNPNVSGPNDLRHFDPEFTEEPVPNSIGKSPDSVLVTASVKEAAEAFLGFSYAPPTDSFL
Data set [12] addresses Inhibitor of nuclear factor kappa-B kinase subunit epsilon (Homo sapiens) (UniProt Q14164). The data set is described as follows: Binding affinity to wild-type human full length IKK-epsilon (M1 to V716 residues) expressed in mammalian expression system assessed as residual binding level at 1 uM by Kinomescan method relative to control. Put shortly:
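Single-concentration (1 μM) competition-binding screen run by KINOMEscan against a panel of 468 purified kinases and mutants. The read-out is the relative binding activity of the test compound to each kinase.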

Data set [13] has as its system Hepatocyte growth factor receptor (Homo sapiens), P08581 [M1250T]. Kind of data set: Binding affinity to human partial length MET M1250T mutant (D1010 to S1367 residues) expressed in bacterial expression system assessed as residual binding level at 1 uM by Kinomescan method relative to control. Put shortly:
as §2

The target in data set [14] is Phosphatidylinositol 4-kinase beta (Homo sapiens) (UniProt Q9UBF8). The data set is described as follows: Binding affinity to wild-type human full length PIK4CB (M1 to M828 residues) expressed in mammalian expression system assessed as residual binding level at 1 uM by Kinomescan method relative to control. The gist of the method:
as §3

The target in data set [15] is Insulin receptor-related protein (Homo sapiens) (UniProt P14616). Kind of data set: Binding affinity to wild-type human partial length INSRR (R950 to E1278 residues) expressed in bacterial expression system assessed as residual binding level at 1 uM by Kinomescan method relative to control.
The target in data set [16] is SNF-related serine/threonine-protein kinase (Homo sapiens) (UniProt Q9NRH2). The data set is described as follows: Binding affinity to wild-type human partial length SNRK (M1 to E339 residues) expressed in mammalian expression system assessed as residual binding level at 1 uM by Kinomescan method relative to control.
Chain of SNF-related serine/threonine-protein kinase (Homo sapiens) (Q9NRH2 whole entry, the tested form may be a part): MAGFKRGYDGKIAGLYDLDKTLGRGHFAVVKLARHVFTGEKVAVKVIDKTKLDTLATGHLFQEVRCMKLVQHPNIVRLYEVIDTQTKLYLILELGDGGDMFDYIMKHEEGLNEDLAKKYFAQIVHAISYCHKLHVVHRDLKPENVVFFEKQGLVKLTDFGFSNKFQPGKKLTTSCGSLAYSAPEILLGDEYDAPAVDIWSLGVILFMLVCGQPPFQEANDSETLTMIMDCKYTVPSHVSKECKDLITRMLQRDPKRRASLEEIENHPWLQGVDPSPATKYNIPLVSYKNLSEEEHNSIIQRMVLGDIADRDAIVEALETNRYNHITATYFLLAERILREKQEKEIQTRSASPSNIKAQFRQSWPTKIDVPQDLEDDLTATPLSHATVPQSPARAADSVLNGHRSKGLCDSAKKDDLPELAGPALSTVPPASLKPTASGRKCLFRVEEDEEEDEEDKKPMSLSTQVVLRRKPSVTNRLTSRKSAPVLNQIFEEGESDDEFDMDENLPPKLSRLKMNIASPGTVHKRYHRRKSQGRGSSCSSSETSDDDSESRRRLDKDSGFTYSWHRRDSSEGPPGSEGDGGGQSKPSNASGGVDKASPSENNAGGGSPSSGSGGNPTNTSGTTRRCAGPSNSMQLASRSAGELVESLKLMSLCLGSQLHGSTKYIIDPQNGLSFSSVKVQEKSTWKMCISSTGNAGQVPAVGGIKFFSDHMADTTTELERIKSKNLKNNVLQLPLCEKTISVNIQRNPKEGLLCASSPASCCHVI
Data set [17] has as its target STE20/SPS1-related proline-alanine-rich protein kinase (Homo sapiens) (UniProt Q9UEW8). Kind of data set: Binding affinity to wild-type human partial length STK39 (P43 to I357 residues) expressed in mammalian expression system assessed as residual binding level at 1 uM by Kinomescan method relative to control.
Data set [18] addresses Cyclin-dependent kinase-like 2 (Homo sapiens) (UniProt Q92772). Kind of data set: Binding affinity to wild-type human partial length CDKL2 (M1 to D327 residues) expressed in bacterial expression system assessed as residual binding level at 1 uM by Kinomescan method relative to control.
The target in data set [19] is Phosphorylase b kinase gamma catalytic chain, liver/testis isoform (Homo sapiens) (UniProt P15735). The data set is described as follows: Binding affinity to wild-type human partial length PHKG2 (M1 to W300 residues) expressed in bacterial expression system assessed as residual binding level at 1 uM by Kinomescan method relative to control. Put shortly: as §1
For data set [20], the target named is Tyrosine-protein kinase Blk (Homo sapiens) (UniProt P51451). The data set is described as follows: Binding affinity to wild-type human partial length BLK (G211 to L503 residues) expressed in bacterial expression system assessed as residual binding level at 1 uM by Kinomescan method relative to control. Put shortly: as §3
Chain of Tyrosine-protein kinase Blk (Homo sapiens) (P51451 2-505 limits assumed): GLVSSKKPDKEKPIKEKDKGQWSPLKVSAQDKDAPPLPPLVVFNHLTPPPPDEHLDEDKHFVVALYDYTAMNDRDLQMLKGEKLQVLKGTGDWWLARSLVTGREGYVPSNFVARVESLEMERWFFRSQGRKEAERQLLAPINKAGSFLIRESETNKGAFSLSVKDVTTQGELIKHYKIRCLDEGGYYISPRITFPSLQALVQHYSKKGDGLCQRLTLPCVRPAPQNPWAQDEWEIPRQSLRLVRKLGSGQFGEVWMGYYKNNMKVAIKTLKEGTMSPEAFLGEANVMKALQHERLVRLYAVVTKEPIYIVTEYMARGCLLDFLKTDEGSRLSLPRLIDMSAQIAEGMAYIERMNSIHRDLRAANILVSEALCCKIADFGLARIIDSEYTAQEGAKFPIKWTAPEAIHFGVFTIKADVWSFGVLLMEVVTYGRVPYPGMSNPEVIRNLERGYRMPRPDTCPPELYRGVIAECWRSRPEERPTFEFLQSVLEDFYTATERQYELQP
Data set [21] deals with Aurora kinase A (Homo sapiens) (UniProt O14965). Kind of data set: Binding affinity to wild-type human partial length AURKA (E122 to K401 residues) expressed in mammalian expression system assessed as residual binding level at 1 uM by Kinomescan method relative to control. Put shortly: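 Kinome-wide competition binding screen against a panel of 468 purified kinases/mutants, with the test compound at a single concentration of 1 μM. Read-out is the relative binding activity of each kinase in the presence of compound.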
Chain of Aurora kinase A (Homo sapiens) (O14965 whole entry, the tested form may be a part): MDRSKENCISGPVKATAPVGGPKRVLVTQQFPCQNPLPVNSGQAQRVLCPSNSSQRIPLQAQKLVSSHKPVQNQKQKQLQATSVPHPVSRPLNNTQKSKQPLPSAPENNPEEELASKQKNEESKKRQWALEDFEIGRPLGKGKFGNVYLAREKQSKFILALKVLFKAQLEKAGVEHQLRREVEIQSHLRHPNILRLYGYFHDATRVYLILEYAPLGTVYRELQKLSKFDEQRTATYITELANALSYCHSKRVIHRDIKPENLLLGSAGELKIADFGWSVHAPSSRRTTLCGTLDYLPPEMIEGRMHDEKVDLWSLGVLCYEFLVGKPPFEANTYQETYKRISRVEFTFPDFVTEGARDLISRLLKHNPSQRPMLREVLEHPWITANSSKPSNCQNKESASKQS

On to `Cc1ccc(NC(=O)c2ccc(CN(CCN(C)C)C(=O)c3cccnc3)cc2)cc1Nc1nccc(-c2cccnc2)n1`, for which the Activity in data set [1] turned out to be 91%; in data set [2], 23%; in data set [3] it was 94%; in [4], 59%; in [5] it was 100%; in data set [8], 76%. For the same compound, the Activity came to 100% in data set [9]; 100% in data set [11]; 100% in data set [12]; 86% in data set [13]; 100% in data set [14]; 96% in data set [15]. Moreover, the Activity in [16] is 100%; in data set [17] it was 90%; in data set [18], 95%; in data set [19] it was 89%; in data set [20], 95%; in data set [21], 74%. In data set [6], this compound gave a concentration for half-maximal inhibition (IC50) of 6.11 µM. Growth in [7] was halved (GI50) at 0.034 µM. For the same compound, in data set [10], the Cmax turned out to be 4590 ng/mL.
